Experimental findings from paper PMC7115615 (European Journal of Medicinal Chemistry, 2013) are described below.

Where two headings read alike, the source gives them in different places.

Assay [1] has as its system panel of approximately sixty human tumor cell lines. Nature of the assay: NCI one-dose primary anticancer assay. In kind it is cell-based. The following applies: for anticancer activity in words: 1 dose 10 μM; for activity at 10 µM: Homo sapiens, 60 cell, 48 h. The gist of the method:
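NCI DTP single-dose screen on approximately sixty human tumor cell lines from nine cancer types. Test compound added at 10⁻⁵ M and cultures incubated 48 h. End point by sulforhodamine B protein staining, read spectrophotometrically. Result expressed as percent growth of treated cells relative to untreated control cells.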

The test system of another assay is SARS CoV Urbani. Nature of the assay: microbe, parasite or virus in culture. The settings on record: for EC50: Severe acute respiratory syndrome coronavirus. It is filed as cell-based, SARS coronavirus.

Turning to `COc1ccc(NC(=O)CN2C(=O)S/C(=C\C(=O)N3N=C(c4ccc5ccccc5c4)CC3c3ccc(OC)cc3)C2=O)cc1` (stereo not drawn) [5d, N-(4-Methoxyphenyl)-2-(5-{2-[5-(4-methoxyphenyl)-3-naphthalen-2-yl-4,5-dihydropyrazol-1-yl]-2-oxoethylidene}-2,4-dioxothiazolidin-3-yl)-acetamide], in assay [1], the “anticancer activity in words” value is given as “did not show any activity”. Moreover, the activity at 10 µM was 98% in assay [1] (read-out: Mean growth %) and 74.7 to 119% in assay [1] (read-out: Range of growth %).

One may read the EC50 as the concentration that produces a half-maximal response. In the case of `COc1ccc(NC(=O)CN2C(=O)SC(N3N=C(c4ccc5ccccc5c4)CC3c3ccc(Cl)cc3)C2=O)cc1` (stereo not drawn) [2c, 2-{5-[5-(4-Chlorophenyl)-3-naphthalen-2-yl-4,5-dihydropyrazol-1-yl]-2,4-dioxothiazolidin-3-yl}-N-(4-methoxyphenyl)-acetamide], in the assay on SARS CoV Urbani, the SI is 0 and the EC50 was > 342 µM.

In the case of `CC(=O)N1CCN(CN2C(=O)SC(N3N=C(c4ccc5ccccc5c4)CC3c3ccc(Cl)cc3)C2=O)CC1` (stereo not drawn) [3f, 3-(4-Acetylpiperazin-1-ylmethyl)-5-[5-(4-chlorophenyl)-3-naphthalen-2-yl-4,5-dihydropyrazol-1-yl]-thiazolidine-2,4-dione], in assay [1], the “anticancer activity in words” value is “did not show any activity”. Further, the activity at 10 µM is 102% in assay [1] (read-out: Mean growth %) and 76.4 to 131% in assay [1] (read-out: Range of growth %).

Turning to `COc1ccc(C2CC(c3ccccc3)=NN2C(=O)/C=C2\SC(=O)NC2=O)cc1` (stereo not drawn) [4a, 5-{2-[5-(4-Methoxyphenyl)-3-phenyl-4,5-dihydropyrazol-1-yl]-2-oxoethylidene}-thiazolidine-2,4-dione], in assay [1], the “anticancer activity in words” value is listed as “moderately effective against few cell lines”. Further, the activity at 10 µM was 96.6% in assay [1] (read-out: Mean growth %) and 39.1 to 147% in assay [1] (read-out: Range of growth %).

Take `COc1ccc(C2CC(c3ccc4ccccc4c3)=NN2C2SC(=O)N(CN3CCOCC3)C2=O)cc1` (stereo not drawn) [3b, 5-[5-(4-Methoxyphenyl)-3-naphthalen-2-yl-4,5-dihydropyrazol-1-yl]-3-morpholin-4-ylmethylthiazolidine-2,4-dione]: the activity at 10 µM is 99.5% in assay [1] (read-out: Mean growth %) and 67.5 to 122% in assay [1] (read-out: Range of growth %).

`CCN1CCN(CN2C(=O)SC(N3N=C(c4ccc5ccccc5c4)CC3c3ccc(Cl)cc3)C2=O)CC1` (stereo not drawn) [3e, 5-[5-(4-Chlorophenyl)-3-naphthalen-2-yl-4,5-dihydropyrazol-1-yl]-3-(4-ethylpiperazin-1-ylmethyl)-thiazolidine-2,4-dione]: in the assay with SARS CoV Urbani, the SI is recorded as 0 and the EC50 is > 16.8 µM.

Consider `COc1ccc(C2CC(c3ccc4ccccc4c3)=NN2C2SC(=O)N(CN3CCCCC3)C2=O)cc1` (stereo not drawn) [3a, 5-[5-(4-Methoxyphenyl)-3-naphthalen-2-yl-4,5-dihydropyrazol-1-yl]-3-piperidin-1-ylmethylthiazolidine-2,4-dione], for which the values for the activity at 10 µM in assay [1] (read-out: Mean growth %) and in assay [1] (read-out: Range of growth %) were 101% and 69.5 to 113%, respectively.

Turning to `COc1ccc(C2CC(c3ccc4ccccc4c3)=NN2C2SC(=O)N(CN3CCN(C(C)=O)CC3)C2=O)cc1` (stereo not drawn) [3c, 3-(4-Acetylpiperazin-1-ylmethyl)-5-[5-(4-methoxyphenyl)-3-naphthalen-2-yl-4,5-dihydro-pyrazol-1-yl]-thiazolidine-2,4-dione], the results for the activity at 10 µM in assay [1] (read-out: Mean growth %) and in assay [1] (read-out: Range of growth %) were 101% and 82.2 to 126%, respectively.

For `COc1ccc(C2CC(c3ccc4ccccc4c3)=NN2C(=O)/C=C2\SC(=O)NC2=O)cc1` (stereo not drawn) [4e, 5-{2-[5-(4-Methoxyphenyl)-3-naphthalen-2-yl-4,5-dihydropyrazol-1-yl]-2-oxoethylidene}-thiazolidine-2,4-dione], the “anticancer activity in words” value in assay [1] is “did not show any activity”. In addition, the activity at 10 µM in assay [1] (read-out: Mean growth %) was 99.7%; in assay [1] (read-out: Range of growth %), 78.7 to 132%.

With `COc1ccc(C2CC(c3ccc4ccccc4c3)=NN2C2SC(=O)N(CN3CCN(Cc4ccccc4)CC3)C2=O)cc1` (stereo not drawn) [3d, 3-(4-Benzylpiperazin-1-ylmethyl)-5-[5-(4-methoxyphenyl)-3-naphthalen-2-yl-4,5-dihydropyrazol-1-yl]-thiazolidine-2,4-dione], the figures for the activity at 10 µM in assay [1] (read-out: Mean growth %) and in assay [1] (read-out: Range of growth %) were 103% and 74.5 to 127%, respectively.
